Measurements of several laboratories.
Lines come from different studies, so protocols differ.
Target: Ephrin type-B receptor 4 (EPHB4, Homo sapiens, UniProt P54760)
Residues used in one study (P54760 16-987): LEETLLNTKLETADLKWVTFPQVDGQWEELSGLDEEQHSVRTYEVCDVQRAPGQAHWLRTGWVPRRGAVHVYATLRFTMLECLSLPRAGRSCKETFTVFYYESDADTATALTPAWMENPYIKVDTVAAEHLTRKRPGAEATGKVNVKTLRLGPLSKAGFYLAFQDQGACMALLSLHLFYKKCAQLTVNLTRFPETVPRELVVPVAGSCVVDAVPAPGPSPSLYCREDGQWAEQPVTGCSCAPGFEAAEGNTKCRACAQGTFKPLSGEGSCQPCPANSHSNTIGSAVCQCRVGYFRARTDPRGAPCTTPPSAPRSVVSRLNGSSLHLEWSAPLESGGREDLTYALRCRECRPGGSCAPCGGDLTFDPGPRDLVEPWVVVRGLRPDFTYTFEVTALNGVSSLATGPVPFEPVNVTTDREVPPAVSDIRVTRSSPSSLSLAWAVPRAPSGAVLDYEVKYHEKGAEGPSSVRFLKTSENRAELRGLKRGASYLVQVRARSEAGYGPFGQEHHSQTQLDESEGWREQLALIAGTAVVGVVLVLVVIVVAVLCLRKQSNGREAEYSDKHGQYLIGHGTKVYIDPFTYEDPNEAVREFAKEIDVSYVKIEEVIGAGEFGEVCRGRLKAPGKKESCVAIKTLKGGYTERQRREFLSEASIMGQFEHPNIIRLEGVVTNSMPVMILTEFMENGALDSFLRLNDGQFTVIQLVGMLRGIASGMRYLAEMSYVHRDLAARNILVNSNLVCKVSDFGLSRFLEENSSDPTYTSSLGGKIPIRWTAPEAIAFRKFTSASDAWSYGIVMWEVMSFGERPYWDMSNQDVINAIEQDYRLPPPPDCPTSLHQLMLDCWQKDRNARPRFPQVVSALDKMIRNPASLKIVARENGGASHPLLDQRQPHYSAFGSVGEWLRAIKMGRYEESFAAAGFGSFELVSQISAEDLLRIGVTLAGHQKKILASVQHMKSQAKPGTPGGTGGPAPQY

SMILES	test	conditions	quantity	result
Nc1cnc(N2CCc3cc(S(=O)(=O)Nc4c(F)cc(Cl)cc4F)cc(N4CCCC4=O)c32)nc1	cell-free assay, competition with immobilised ligand	1 µM	remaining binding	100%
Cc1ccc(Nc2nccc(N(C)c3ccc4c(C)n(C)nc4c3)n2)cc1S(N)(=O)=O	cell-free assay	0.5 µM	remaining signal	93.8%
Cc1nc(Cc2cccc(C(F)(F)F)c2)sc1-c1ccc(C(N)=O)nc1	cell-free assay, competition with immobilised ligand	1 µM	remaining binding	100%
CC(C)(O)[C@H]1CC[C@H](Nc2ccc3ncc(-c4cccc(C(F)(F)F)c4)n3n2)CC1	enzyme activity, inhibitor	1 µM	remaining activity	78.2%
Cc1sc(C(=O)NC2COC2)cc1-n1cc(NC(=O)Nc2c(F)cccc2Cl)cn1	enzyme activity, inhibitor	10 µM	remaining activity	93.7%
COc1ccc(COc2ccc(Cc3cnc(N)nc3N)cc2OC)cc1	cell-free assay	0.5 µM	remaining signal	90.5%
Cc1ccc(C(=O)NCc2ccsc2)cc1C#Cc1cn(C(C)C)c2ncnc(N)c12	enzyme activity, inhibitor	1 µM	activity vs control	28%
COc1cc(Nc2cnc(C#N)c(O[C@H](C)CN(C)C)n2)ncc1-c1cnn(C)c1	enzyme activity, inhibitor, radiometric	10 µM	remaining activity	88%
Cc1cc(NC(=O)c2cccc3cc(-c4cccc5[nH]nc(N)c45)ccc23)ccc1F	enzyme activity, inhibitor	0.1 µM	activity vs control	109%
CC(C)(C)c1nc2c(s1)c1nc(N)ncc1c1ccc(NS(=O)(=O)c3c(F)cccc3F)c(F)c12	enzyme activity, inhibitor, radiometric	1 µM	remaining activity	93%
CO[C@H]1CC[C@H](CNc2ccc(S(=O)(=O)NC(=O)c3ccc(N4CCN(CC5=C(c6ccc(Cl)cc6)CC(C)(C)CC5)CC4)cc3Oc3cnc4[nH]ccc4c3)cc2[N+](=O)[O-])CC1	cell-free assay, competition with immobilised ligand	1 µM	remaining binding	100%
Cc1[nH]c(/C=C2\C(=O)Nc3ccc(F)cc32)c(C)c1C(=O)N[C@H]1CCN(C(=O)N(C)C)C1	enzyme activity, inhibitor	1 µM	remaining activity	101%
CCCS(=O)(=O)Nc1ccc(F)c(C(=O)c2c[nH]c3ncc(-c4ccc(Cl)cc4)cc23)c1F	enzyme activity, inhibitor	1 µM	inhibition	< 20%
FC(F)c1nc2ccccc2n1-c1nc(N2CCOCC2)nc(N2CCOCC2)n1	enzyme activity, inhibitor	10 µM	remaining activity	105%
CCCOc1ccc(OC)c(F)c1C(=O)c1ccc(C(=O)N[C@@H]2CNC[C@H]2NC(=O)c2ccc3[nH]ncc3c2)cc1	enzyme activity, inhibitor	10 µM	remaining activity	79%
c1ccc(CNc2nc(N3CCOc4ccccc43)nc3c2CCCC3)cc1	target engagement in cells, inhibitor, chemoproteomics	20 mM	inhibition	-4%
c1ccc(N2CCN(Cc3nc4ccccc4[nH]3)CC2)nc1	cell-free assay, competition with immobilised ligand	1 µM	remaining binding	100%
N#CCCc1ccc2c(c1)-c1[nH]c3ccc([N+](=O)[O-])cc3c1CC(=O)N2	cell-free assay	0.5 µM	remaining signal	82.2%
O=C(Nc1cnn(-c2csc(C(=O)NC3COC3)c2)c1)Nc1ccccc1Cl	enzyme activity, inhibitor	5 µM	remaining activity	97.8%
Cc1cc(NC(=O)c2cccc(S(F)(F)(F)(F)F)c2)cc(-n2ccn3nc(-c4cccnc4)cc23)c1	cell-free assay, competition with immobilised ligand	1 µM	remaining binding	100%
CNCc1ccc(-c2cc(-c3nc(-c4ccc(S(=O)(=O)C(C)C)cc4)cnc3N)on2)cc1	enzyme activity, inhibitor	2 µM	inhibition	10%
CSc1nc(C)c(-c2ccnc(Nc3ccc(N4CCOCC4)cc3)c2)[nH]1	cell-free assay, inhibitor	10 µM	inhibition	18.2%
Nc1ncnc2occ(-c3ccc(NC(=O)Nc4cc(C(F)(F)F)ccc4F)cc3)c12	cell-free assay	20 µM	remaining signal	0%
O=C(NCc1ncc(C(F)(F)F)cc1Cl)c1ccc2c(c1)C1(CCS(=O)(=O)CC1)[C@H](C1CC1)N2S(=O)(=O)c1ccc(F)cc1	cell-free assay, competition with immobilised ligand	1 µM	remaining binding	100%
COc1cc2ncnc(Nc3ccc(Oc4ccccc4)c(C)c3C)c2cc1OC	enzyme activity, inhibitor	1 µM	inhibition	3%
CSc1cccnc1N1CCN(Cc2nc3ccccc3[nH]2)CC1	cell-free assay, competition with immobilised ligand	1 µM	remaining binding	100%
CNC(=O)c1cc2c(Oc3ccc(NC(=O)C4(C(=O)Nc5ccc(F)cc5)CC4)cc3)ccnc2cc1OC	enzyme activity, inhibitor, radiometric	1 µM	inhibition	83%
CC(=O)Nc1c(C(C)=O)c(=O)n(C)c2nc(-c3ccc(Cl)cc3Cl)c(-c3ccc(Cl)cc3)cc12	cell-free assay, competition with immobilised ligand	1 µM	remaining binding	100%
C[S+]([O-])c1ccc(-c2nc(-c3ccncc3)c(-c3ccc(F)cc3)[nH]2)cc1 (centres unmarked)	cell-free assay	0.5 µM	remaining signal	91.1%
